Source: PubChem BioAssay
Shown are actives, neighbours in structure and some others; about 2% of the full set was active somewhere.
ABHD4 inh: ABHD4 (mouse) inhibition, primary FP screen. Q8VD66. purified mABHD4, FP-Rh probe fluorescence polarization. inhibition, % at 8.92 µM. 370,000 tested, 0.54% active. AID 720543;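 active = inhibition exceeding the mean over every tested compound plus 3 SD, cut at about 30% in these data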;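 note: 0% = plate median of compound wells and 100% = S159A mutant with DMSO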
Target sequence (Q8VD66 whole entry, looked up): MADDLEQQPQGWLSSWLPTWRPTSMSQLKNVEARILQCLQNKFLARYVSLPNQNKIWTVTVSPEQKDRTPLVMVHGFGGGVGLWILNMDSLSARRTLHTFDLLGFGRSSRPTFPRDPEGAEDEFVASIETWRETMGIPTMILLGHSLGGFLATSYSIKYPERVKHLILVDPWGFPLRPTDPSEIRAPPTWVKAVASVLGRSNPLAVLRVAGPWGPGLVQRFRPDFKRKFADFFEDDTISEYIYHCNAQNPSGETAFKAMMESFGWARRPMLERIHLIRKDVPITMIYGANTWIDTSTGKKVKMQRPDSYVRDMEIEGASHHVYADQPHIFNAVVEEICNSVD
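Assay system: Wild-type mouse ABHD4 protein | Medium: HEPES pH 7.0 buffer, 150 mM NaCl, 0.01% Pluronic F-127 | Incubation: Enzyme–compound pre-incubation 45 min, then probe 60 min, both 25 °C | Technique: Fluorescence polarization with parallel and perpendicular emission, 525/598 nm | Evaluation: % inhibition of FP-Rh probe binding versus controls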
TDP2 absorb: blocks human TDP2 phosphodiesterase activity; AID 720702; inhibition, % at 12.8 µM; 370,000 tested, 0.34% active; O95551; recombinant TDP2, T5PNP hydrolysis, p-nitrophenol absorbance 415 nm;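 active = inhibition above the mean of all tested compounds plus 3 SD, set per campaign, cut at about 25% in these data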;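 note: 0% = DMSO with enzyme and 100% = buffer with substrate but no TDP2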
Target sequence (O95551 whole entry, looked up): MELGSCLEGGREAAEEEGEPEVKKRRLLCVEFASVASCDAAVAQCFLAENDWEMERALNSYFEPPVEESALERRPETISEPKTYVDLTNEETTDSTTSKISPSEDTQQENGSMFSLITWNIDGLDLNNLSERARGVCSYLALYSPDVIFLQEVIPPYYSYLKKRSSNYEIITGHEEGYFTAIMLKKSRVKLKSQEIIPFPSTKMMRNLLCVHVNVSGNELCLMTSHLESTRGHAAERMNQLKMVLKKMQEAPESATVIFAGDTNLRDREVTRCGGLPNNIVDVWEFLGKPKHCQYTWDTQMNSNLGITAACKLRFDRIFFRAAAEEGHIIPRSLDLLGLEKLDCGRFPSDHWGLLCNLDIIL
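System – recombinant human TDP2 · Amount – 120 nM TDP2 per well · Buffer or medium – Mg2+-containing Tris-HCl buffer, pH 7.5 · Reagent – T5PNP substrate, 5 mM · Dosing – 12.8 µM single point, 1% DMSO · Incubation – 2 h at 37 °C · Measured by – epi absorbance · Read-out basis – percent inhibition · Benchmarks – high control without enzyme, low control DMSO plus TDP2 · Repeats – singlicate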
SIAE primary: human SIAE inhibition, primary screen. SIAE FP-Rh probe binding, fluorescence polarization. inhibition, % at 9.66 µM. 370,000 tested, 0.69% active;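 active = inhibition above a cutoff: mean of compounds within the control limits plus 3 SD of those, cut at about 17% in these data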;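 note: 0% = plate median of compound wells and 100% = probe without SIAE protein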
HTRA1 inh: HTRA1 (human) protease inhibition | inhibition, % at 5.96 µM | recombinant HTRA1, FP-rhodamine activity-based probe, fluorescence polarization | 340,000 tested, 0.5% active | AID 504803; in the data active = inhibition above about 36%;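 note: 0% = enzyme with DMSO and 100% = wells lacking enzyme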
TCR-CD3 inh: inhibitors of human TCR-CD3 interaction; TAMRA-labeled TCR probe fluorescence, biochemical; inhibition, % at 9.4 µM; 360,000 tested, 0.37% active; AID 651800; in the data active = inhibition above about 19%;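 note: recombinant mutant TCR 2C K166C tagged with TAMRA read by polarization; 0% = receptor in buffer alone and 100% = receptor with positive control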
PAD4 inh: inhibitors of human PAD4; 330,000 tested, 0.41% active; AID 485272; recombinant PAD4, RCA probe fluorescence polarization; inhibition, % at 6.36 µM;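 active = percent inhibition above a cutoff equal to the mean of all tested compounds plus 3 SD, cut at about 15% in these data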;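 note: 0% = PAD4 with RCA probe and DMSO and 100% = probe without PAD4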
* = called active by the depositor; nt = no result shown; ! = a repeat was not active.

SMILES | ABHD4 inh | TDP2 absorb | SIAE primary | HTRA1 inh | TCR-CD3 inh | PAD4 inh
Cn1cccc1C(=O)OCC(=O)NCc1ccc2c(c1)OCO2 | 9.8 | 5.0 | 8.1 | -6.3 | 25.7* | 4.3
Oc1[nH]c2ccccc2c1N=Nc1ccccn1 | 4.4 | -2.8 | 0.4 | -0.3 | 7.0 | nt
O=C(NC1CCCC1)c1ccc2nc(-c3ccco3)c(-c3ccco3)nc2c1 | nt | nt | nt | 58.2* | nt | 6.5
CC1CCN(S(=O)(=O)N2CCC(C(=O)NCc3ccc(F)cc3Cl)CC2)CC1 | 4.6 | 1.5 | -6.6 | -5.7 | -5.2 | nt
CC(C)C[C@H]1C(=O)N2CCC[C@H]2[C@]2(O)O[C@](NC(=O)C3C=C4c5cccc6[nH]c(Br)c(c56)C[C@H]4N(C)C3)(C(C)C)C(=O)N12 (some centres undefined) | 25.1 | -8.4 | 11.6 | -8.4 | 2.9 | -9.3
N/C(=N\OC(=O)Cc1ccc(Cl)cc1)c1ccncc1 | -4.4 | -7.4 | -2.9 | -0.5 | 7.0 | -7.3
CCOC(=O)C1=C(C)OC(N)=C(C#N)C1c1ccc(C)s1 (centres undefined) | 0.7 | -7.5 | 10.1 | -3.1 | -1.2 | 2.9
CCN1CCN(Cc2ccc(NC(=O)c3cc(NC(=O)c4cc(-c5ccc(OC)cc5)n[nH]4)cc(OC)c3)cc2C(F)(F)F)CC1 | -88.2 | 3.3 | -136.4 | -105.2 | 27.9* | -4.7
COc1cc(NC(=O)COC(=O)[C@@H]2CCCN2S(=O)(=O)c2ccc(Cl)cc2)cc(OC)c1OC | -3.4 | -12.2 | 17.8* | -3.8 | 3.0 | 3.3
CCCCn1c(CCCNC(=O)c2ccco2)nc2ccccc21 | -9.1 | -24.8 | -13.1 | 1.0 | 9.4 | -3.4
COc1cc(CNCCNC(=O)c2cccs2)cc(OC)c1OC | 11.3 | 28.2* | -1.4 | -1.6 | -0.5 | -1.1
Oc1ccc(Cl)cc1C=Nc1ccc2c3c(cccc13)CC2 | 20.4 | -6.5 | -1.2 | 20.6 | 15.4 | -11.9
CCc1ccc(S(=O)(=O)/N=C2\C=C(Nc3ccc(C(=O)O)cc3)C(=O)c3ccccc32)cc1 | 54.2* | 72.0* | 13.0 | 33.2 | -0.7 | 69.4*
NC(=O)c1cc(N)ccc1N1CCCC1 | 17.2 | 10.6 | 7.8 | 25.4 | 18.7 | -5.1
Cc1[nH]c2ccccc2c1/C=N/Nc1cccc(C(=O)O)c1 | 33.6* | 7.5 | 6.9 | 17.6 | 11.7 | -4.7
CN[C@@H]1[C@H](O)[C@H](NC)[C@H]2O[C@@]3(O)C(=O)C[C@@H](C)O[C@H]3O[C@@H]2[C@H]1O | 0.1 | -1.3 | 11.5 | 1.5 | -3.1 | -3.5
CCOC(=O)c1c(C)[nH]c(C)c1S(=O)(=O)N(C)CC(=O)NCc1ccc(C)cc1 | 4.9 | 17.8 | 1.9 | 1.8 | 6.7 | -0.3
CCOC(=O)N1CCN(S(=O)(=O)c2ccc(C(=O)NNc3nc4cc(C)cc(C)c4s3)cc2)CC1 | nt | nt | nt | 49.9* | nt | -0.9
O=C(O)c1ccc(-c2ccc(/C=N/Nc3ccc([N+](=O)[O-])cc3)o2)cc1 | 32.3* | -13.0 | -12.7 | -2.6 | -4.3 | -8.1
Cc1ccc(CCNC(=O)CSCc2ccc(F)cc2)cc1 | -0.1 | 6.7 | 4.0 | -6.6 | 2.7 | 2.3
COc1ccc(Oc2coc3cc(OC(=O)c4cccs4)ccc3c2=O)cc1 | -7.7 | 5.6 | -11.9 | 51.1* | 2.5 | -7.3
Cc1cc(C)c(S(=O)(=O)NC2CC3CCC2C3)c(C)c1 (centres undefined) | 3.4 | 5.9 | 3.6 | -10.3 | -7.0 | 2.5
Nc1c(N2CCCC2)cc(Cl)c2nonc12 | nt | nt | nt | 36.9* | nt | 7.4
CCC(COC(=O)c1ccccc1)Oc1cc(NCc2ccccc2)c2ncn(C(C)C)c2c1 (centres undefined) | 31.0* | 36.0* | 7.2 | 20.1 | 1.5 | -0.4
C/C(CC(=O)N1CCN(C=O)CC1)=N\NC(=O)c1ccc([N+](=O)[O-])cc1 | 5.0 | 4.1 | 9.9 | 4.9 | 5.3 | 0.8
SMILES | ABHD4 inh | TDP2 absorb | SIAE primary | HTRA1 inh | TCR-CD3 inh | PAD4 inh
CCC(=O)N1CCN(c2ccc(NC(=O)c3ccc4c(c3)OCO4)cc2)CC1 | -3.5 | -5.0 | 101.4* | 11.6 | -2.2 | -4.1
O=C(Cc1ccsc1)Nc1ccc2c(c1)OCO2 | -3.4 | -0.9 | 5.6 | 4.3 | -8.2 | -1.4
Cc1cc(Cl)ccc1NC(=O)COC(=O)c1cc([N+](=O)[O-])ccc1N1CCOCC1 | -5.8 | 18.4 | 5.4 | -7.5 | 10.6 | 0.9
Cc1ccc(S(=O)(=O)N(C)CC(=O)NNC(=O)Cc2ccccc2F)cc1 | -6.3 | -4.5 | 0.0 | 5.5 | -2.0 | -2.3
Cc1cc(=O)n(C)c2ccccc12 | -2.5 | 18.4 | 2.9 | 7.7 | 4.3 | -2.4
Cc1ccc(NS(=O)(=O)c2cc([N+](=O)[O-])ccc2NNC(=S)Nc2cccc(Cl)c2)c(C)c1 | nt | nt | nt | 19.4 | nt | -0.6
CCCCCCCCCCCC1=C(O)C(=O)C=C(O)C1=O | nt | nt | nt | 43.0* | nt | -2.4
Nc1ccc(S(=O)(=O)c2cc(O)c3ccccc3c2O)cc1 | 48.1* | 27.6* | 1.4 | 18.5 | 5.7 | nt
COc1cc(NC(=O)c2cc3cccc(OC)c3o2)cc(C(=O)Nc2cccc(C(F)(F)F)c2)c1 | -45.1 | 6.8 | -137.2 | -65.8 | 44.7* | -4.9
COc1ccc2cc3[n+](cc2c1O)CCc1cc2c(cc1-3)OCO2 | 31.5* | 23.6 | 20.5* | nt | 24.5* | nt
COc1ccc(O)c(/C=N/n2c(-c3ccco3)csc2=Nc2cccnc2)c1 | 17.9 | 2.9 | 9.7 | -1.8 | -1.0 | -1.5
CC/C(=N\Nc1ccccc1[N+](=O)[O-])c1ccc(O)cc1 | 40.0* | -15.8 | 8.1 | nt | 6.5 | -5.6
Cc1cc(=O)n2c3c(c4c(cc13)c(CN(C)C)cc(=O)n4C)OC2 | 8.9 | 86.0* | 9.0 | 5.7 | -3.4 | nt
CCOc1ccc(NC(=O)COC(=O)c2ccc3c(c2)OCCO3)cc1 | -2.6 | 0.3 | -3.1 | -7.2 | -1.4 | 2.6
COn1c2c(c3c4no[n+]([O-])c4ccc31)CCCC2 | 2.8 | -1.1 | 1.4 | -4.1 | 1.2 | -1.5
CC(C)(C)OC(=O)NCCCc1ccc2c(c1)[C@]1(CCC[C@@H](OCc3ccccc3)[C@@H]1NC(=O)CCc1ccccc1)C(=O)N2Cc1ccccc1 | -10.1 | -4.3 | -7.1 | nt | nt | nt
COc1cc(C(c2c(C(=O)O)[nH]c3ccccc23)c2c(C(=O)O)[nH]c3ccccc23)ccc1OCc1ccccc1 | 50.2* | 8.0 | 7.2 | 20.3 | 1.1 | -2.9
COCCNC(=O)c1ccc(N2CC3CC(C2)c2cccc(=O)n2C3)c(NC(=O)c2ccccc2Cl)c1 (centres undefined) | 2.4 | -0.9 | 1.2 | 8.1 | -5.1 | nt
CC(=O)c1c(N2CCOCC2)nc2ccc(Br)cc2c1-c1ccccc1 | 3.5 | 6.1 | 19.4* | nt | -4.9 | -0.5
